OX1R antag-1: antagonists of human orexin 1 receptor | CHO/OX1R cells, Fluo-8 calcium fluorescence, orexin A | inhibition, % at 5 µM | O43613 | hit rate 0.43% among 330,000 | AID 434989;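 active = inhibition above its plate's threshold, mean inhibition of all tested compounds on the plate plus 3 SD, cut at about 37% in these data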;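 also: 0% = orexin A challenge wells and 100% = SB-334867-A antagonist wells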
Target sequence (O43613 whole entry, looked up): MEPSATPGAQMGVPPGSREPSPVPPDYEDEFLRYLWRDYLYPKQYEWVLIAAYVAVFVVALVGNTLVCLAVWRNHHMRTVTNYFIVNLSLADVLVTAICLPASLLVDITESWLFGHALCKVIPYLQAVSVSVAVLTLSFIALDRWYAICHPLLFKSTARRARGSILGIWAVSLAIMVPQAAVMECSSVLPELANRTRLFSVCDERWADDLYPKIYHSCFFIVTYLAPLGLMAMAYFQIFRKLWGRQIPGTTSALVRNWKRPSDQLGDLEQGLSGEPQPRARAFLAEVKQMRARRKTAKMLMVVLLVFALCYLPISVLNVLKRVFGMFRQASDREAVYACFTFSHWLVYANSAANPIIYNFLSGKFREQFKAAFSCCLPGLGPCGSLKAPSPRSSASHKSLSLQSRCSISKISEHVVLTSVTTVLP
TAAR1 ag: human TAAR1 agonism | Q96RJ0 | CHO RD-HGA16 TAAR1, Fluo-8 calcium fluorescence; vehicle wells 0%, saturating PEA agonist 100% | activation, % at 3 µM | hit rate 0.99% among 360,000;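 active = activation above the mean activation of all test compounds in the run plus 3 SD, cut at about 38% in these data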
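Assay system – CHO-derived RD-HGA16 cells with stable Gα16 and human TAAR1 · Compound dosing – one-point dosing at 3 µM (nominal) · Incubation – 17-24 h seeding, 75 min 37 °C dye, 30 min RT · Measured by – kinetic Fluo-8 calcium fluorescence · Control set – DMSO vehicle as 0%, PEA at EC100 as 100% · Repeats – single well for each compound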
NTR1 agonist: activates human neurotensin receptor 1. P30989. NTR1-U2OS beta-arrestin-GFP spot imaging, agonist mode. activation, % at 20 µM. hit rate 0.17% among 330,000;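 active = activation at or above 40% of the spot to cytoplasm intensity ratio, with at least 20 cells analyzed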;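 also: 0% = DMSO without peptide and 100% = 100 nM NTR1 peptide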
TAAR1 antag: human TAAR1 antagonism. CHO RD-HGA16 TAAR1, Fluo-8 calcium fluorescence, antagonist. Q96RJ0. inhibition, % at 3 µM. hit rate 1.5% among 360,000. AID 624466;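 active = inhibition above a per-plate cutoff, the mean inhibition of test compounds on that plate plus 3 SD, cut at about 49% in these data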;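 also: 0% = DMSO plus EC80 beta-PEA response and 100% = DMSO alone without agonist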
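test system = CHO RD-HGA16 cells bearing hTAAR1 | replication = singlicate | controls = DMSO-only wells and EC80 β-PEA-stimulated wells | reagent = EC80 β-phenethylamine stimulus | read-out basis = percent inhibition of PEA-evoked calcium signal, max/basal emission ratio | schedule = seeding 17-24 h prior, 75-min 37 °C, 30-min RT dye loading | signal = kinetic Fluo-8 calcium fluorescence measurement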
CHO parental Ca: counter-screen: ATP calcium response change in parental CHO cells; hit rate 0.63% among 330,000; parental CHO-K1, ATP-induced calcium, Fluo-8 fluorescence; AID 463079; inhibition, % at 5.6 µM;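 active = inhibition above that plate's mean sample inhibition plus 3 SD, cut at about 26% in these data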;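 also: 0% = ATP-challenged DMSO wells and 100% = DMSO wells without ATP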
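Measured by: calcium-sensitive Fluo-8 fluorescence / Test system: CHO parental line / Controls: ATP-challenged DMSO wells low, unchallenged DMSO wells high / Measure: % inhibition / Compound: single nominal dose of 5.6 µM per compound / Replicates: single well per compound, no replicates / Reagent: ATP as calcium-mobilizing challenge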
OX1R antag-2: antagonists of human orexin 1 receptor (OX1R); O43613; OX1R-expressing cells, FRET antagonist read-out; inhibition, % at 6.6 µM; hit rate 1.8% among 330,000; AID 485270; in the data active = inhibition mostly above about 38%, no sharp cut-off; inactive = mostly below about 40%;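 also: 0% = agonist challenge alone and 100% = reference antagonist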
TAAR1 ag conf: human TAAR1 agonism, confirmed. CHO RD-HGA16 TAAR1, Fluo-8 calcium fluorescence; scaled: DMSO 0%, maximal phenethylamine 100%. activation, % at 3 µM. shares compounds with TAAR1 ag. hit rate 82% among 2,400;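 active = activation above a cutoff set at the run's mean compound activation plus 3 SD, cut at about 39% in these data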
Ga16 ag counter: nonselective agonist in parental cells, TAAR1 agonist counter-screen. shares compounds with TAAR1 ag. CHO-Ga16 parental, Fluo-8 calcium fluorescence; normalized to maximal ATP response, DMSO zero. activation, % at 3 µM. hit rate 50% among 2,400. AID 651787;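 active = activation above the run cutoff, the mean activation over all tested wells plus 3 SD, cut at about 12% in these data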;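 also: 0% = DMSO wells and 100% = maximal ATP response on the peak over basal ratio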
TAAR1 desensitize: counter-screen for human TAAR1 agonists: agonists that desensitize TAAR1; CHO RD-HGA16 hTAAR1, Fluo-8 calcium, beta-PEA response inhibition; shares compounds with TAAR1 ag; hit rate 46% among 2,400; inhibition, % at 3 µM;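 active = inhibition above the run cutoff, the mean inhibition of all test compounds plus 3 SD, cut at about 49% in these data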;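 also: beta-PEA stimulus applied at its EC80; loss of beta-PEA calcium signal after compound pretreatment read as receptor desensitization; 0% = DMSO with beta-PEA at EC80 and 100% = DMSO alone without agonist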
Ga16 nonsel ant: counter-screen for TAAR1 agonists: nonselective Ga16 antagonists; shares compounds with TAAR1 ag; CHO-Ga16 ATP-induced calcium, Fluo-8 fluorescence; inhibition, % at 3 µM; hit rate 39% among 2,400; AID 651952;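 active = inhibition above the plate's mean compound inhibition plus 3 SD, computed per plate, cut at about 22% in these data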;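 also: 0% = EC80 ATP with DMSO and 100% = DMSO wells without ATP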
Starred values were filed as active, the others as inactive; / = no result given. Most compounds without a hit are left out; they make up all but 4% or so of the library.

SMILES	OX1R antag-1	TAAR1 ag	NTR1 agonist	TAAR1 antag	CHO parental Ca	OX1R antag-2	TAAR1 ag conf	Ga16 ag counter	TAAR1 desensitize	Ga16 nonsel ant
O=C(Cc1n[nH]c(=O)[nH]c1=O)N/N=C/c1ccccc1O	-8.9	/	-0.4	/	-0.7	14.7	/	2.6	/	14.0
CCOC(=O)[C@]12CCCC=C1N(CCC1=CCCCC1)C(=O)[C@H](CC(=O)NCCc1ccccc1OC)C2	/	58.2*	/	38.2	/	/	74.7*	0.1	60.0*	9.2
COc1ccc(OCC(=O)NNC(=S)NC(=O)c2ccc(Br)o2)cc1	-8.2	55.3*	0.9	13.8	-7.8	-2.3	34.1	17.6*	24.2	20.6
CCCN(C(=O)CCc1cn(CCC)c2ccccc12)c1ccc(N(C)c2ccccn2)cc1	/	-0.4	/	27.2	/	/	/	/	/	/
COc1cc(N/N=C/c2ccccc2O)ncn1	-13.3	49.3*	-0.9	5.0	5.4	10.6	57.1*	8.6	53.1*	11.4
O=C(Nc1ccccc1)Nc1nnc([C@H]2C[C@H](O)[C@@H](CO)O2)s1	/	43.6*	/	1.3	/	/	57.3*	1.2	43.3	10.8
COc1ccc(Cl)c2sc(NC(=O)C3=COCCO3)nc12	-13.6	10.3	6.4	-17.5	-14.5	21.5	/	/	/	/
COC(=O)c1c(N)sc(C(=O)NCCc2ccccc2)c1C	/	101.4*	-0.6	73.5*	/	/	86.1*	4.3	88.9*	21.6*
O=Cc1c[nH]c2ccc(NC(=O)OCc3ccccc3)cc12	/	6.5	/	-18.4	/	/	/	/	/	/
O=C(COC(=O)c1ccc(Cl)cc1)NC1CCCCCC1	6.2	42.3*	-0.5	8.8	11.9	11.8	-3.2	1.6	-7.3	-1.0
OC(CNCCc1ccc(Cl)cc1)COCc1ccco1 (stereo unspecified)	-16.7	56.0*	0.5	2.2	-20.8	14.3	67.1*	0.9	26.0	6.5
Cc1cc(C)n(CCNC(=O)c2cc(COc3ccc4ncccc4c3)on2)n1	-18.3	6.0	0.8	-10.0	11.2	24.4	/	/	/	/
Cc1ccc(SCC(=O)Nc2ccc(N3CCN(C)CC3)c(F)c2)cc1	-12.3	48.6*	1.2	21.2	-10.6	11.2	69.0*	3.6	38.9	7.5
CC(CNC(=O)C1CCCCC1C(=O)O)c1ccccc1 (stereo unspecified)	-2.6	/	0.1	/	-4.6	4.8	/	0.7	/	10.7
O=C(NC1CCCC1)C(c1ccccn1)N(Cc1ccc(F)cc1)C(=O)c1csnn1 (stereo unspecified)	-27.1	-2.5	-0.4	-1.5	-12.7	10.0	/	/	/	/
O=C(Nc1cccc2ccccc12)OC[C@@H]1CSCCS(=O)(=O)N1	/	4.7	/	-14.3	/	/	/	/	/	/
C(=CCSc1ccccn1)CSc1ccccn1	/	2.3	/	-12.3	/	/	/	/	/	/
O=C(NC1CCCC1)[C@@H]1CCCN1C(=O)[C@@H](NS(=O)(=O)c1ccc(F)cc1F)C1CCCCC1	/	5.7	/	-41.0	/	/	/	/	/	/
Cc1ccc(NC(=O)OCCN(C)C(=O)Nc2ccc(C)cc2C)c(C)c1	/	-1.3	/	-34.5	/	/	/	/	/	/
COc1cc(/C=C(/C#N)c2nc3ccccc3[nH]2)ccc1OCc1ccc(C(=O)O)o1	-7.5	3.7	-0.6	6.8	-8.9	18.8	/	/	/	/
O=C(Nc1ccncc1)Nc1cccc(Cl)c1	3.8	59.1*	1.6	33.9	22.5	6.2	85.6*	15.7*	52.5*	19.4

Screens from PubChem.
